This is a sample that favours compounds with a hit; in the whole collection about 4% have one here.
Mdm2 MdmX PPI: disrupts the human Mdm2-MdmX interaction. O15151+Q00987. SaOS-2 split-luciferase Mdm2/MdmX complementation, luminescence. inhibition, % at 8 µM. hit rate 3% among 330,000;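 active means inhibition of at least 50% at 8 µM in the primary screen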
ABHD5-PLIN5 inh: ABHD5-PLIN5 protein interaction inhibition | Split G. princeps luciferase complementation, luminescence, 4 h | hit rate 0.78% among 360,000 | AID 602281 | Q00G26+Q8WTS1 | inhibition, % at 4 µM;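 active means inhibition above the mean inhibition across every tested compound plus 3 SD, cut at about 22% in these data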;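 further: 0% = DMSO only wells and the 100% control is not disclosed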
Granule exo inh: lytic granule exocytosis inhibition | TALL-104 LAMP-1 surface exposure, flow cytometry; cells stimulated with thapsigargin and PMA | inhibition, % at 10 µM | hit rate 0.66% among 360,000 | AID 651702;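 active means inhibition above about 55%, limit read from the data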
UPR XBP1 act: activators of adaptive arm of unfolded protein response (XBP1) | AID 463104 | hit rate 0.33% among 330,000 | activation, % at 20 µM | CHO-XBP1 luciferase reporter, IRE1-XBP1 UPR activation, luminescence; percent of tunicamycin response, DMSO as zero;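 active means versus positive control, 20 µM dose yields 30% or more activation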;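 further: 100% = tunicamycin at 10 µg/mL and 0% = DMSO only wells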
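incubation = overnight seeding at 37 °C, 6 h compound treatment at 37 °C | assay system = CHO-XBP1 cells stably carrying IRE1-XBP1-driven luciferase reporter | input = 1000 cells per well | detection = luciferase luminescence | dosing = single point, 20 µM final compound, 1% DMSO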
UPR CHOP act: activators of apoptotic arm of unfolded protein response (CHOP) | CHO-CHOP luciferase reporter, UPR activation, luminescence; percent of tunicamycin response over DMSO baseline | activation, % at 10 µM | hit rate 0.34% among 330,000;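 active means at 10 µM dose, activation of 40% or more, normalized to positive control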;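 further: 100% = tunicamycin at 10 µg/mL and 0% = DMSO alone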
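Material: CHO-CHOP cells, stable luciferase reporter of PERK-eIF2a-CHOP signalling; quantity: 500 reporter cells seeded per well; buffer or medium: F12 medium containing 10% fetal bovine serum; compound: one dose, 10 µM in 0.5% DMSO; incubation: 6 h compound treatment, 37 °C; measured by: Steady-Glo luciferase luminescence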
Exocytosis CP01: lytic granule exocytosis inhibition; TALL-104 cells, LAMP-1 externalization, flow cytometry; stimulated with PMA plus thapsigargin; hit rate 11% among 1,500; inhibition, % at 10 µM; shares compounds with Granule exo inh; in the data active means inhibition above about 60%;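 further: 0% = stimulated vehicle wells and 100% = unstimulated wells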
Numbers without * were called inactive; x = no result given.

SMILES	Mdm2 MdmX PPI	ABHD5-PLIN5 inh	Granule exo inh	UPR XBP1 act	UPR CHOP act	Exocytosis CP01
O=C(CCN1CCN(C(=O)c2ccccc2)CC1)c1ccc(Br)cc1	4	0	82*	-6	0	15
COc1ccc(N(C)S(=O)(=O)c2cccc(C(=O)Nc3ccc4c(c3)OCCO4)c2)cc1	31	0	90*	-2	-1	-3
CCN(CC)S(=O)(=O)c1cc(NC(=O)CNc2cccc(S(=O)(=O)N3CCOCC3)c2)ccc1C	29	-1	57*	-4	-1	-5
Cc1ccc2nc(-c3ccc(NC(=O)CNC4CC4)cc3)sc2c1	x	17	74*	x	x	28
CC(C)(C)OC(=O)N[C@@H](Cc1ccccc1)c1nnc(S(=O)(=O)Cc2cccc(F)c2)o1	27	x	x	-12	-8	x
Cc1ccc(-c2nnc(SCC(=O)Nc3sc(C)c(C)c3C#N)n2C)cc1	49	-4	-15	-2	-1	x
N#C/C(=C/c1ccc(OCc2ccccc2)cc1)C(=O)NC1CCCCC1	-12	-1	-1	4	7	x
COc1ccc(CCN2C(=O)c3ccccc3NC2c2cc(Cl)c(O)c(OC)c2)cc1 (configuration not stated)	42	0	77*	2	1	-3
COc1ccc(N(CC(=O)NCCC2=CCCCC2)S(=O)(=O)c2ccccc2)cc1	-20	3	62*	-4	-1	-5
CC(=O)NCCC(=O)N1CCCC(N(C)CCc2ccccc2)C1 (configuration not stated)	-6	1	-8	-2	2	x
CC(=O)c1ccc(OC(=O)CCN2c3ccccc3Sc3ccccc32)cc1	12	10	-8	0	-2	x
COc1ccc(N2C(=O)CC(Cc3ccc(Br)cc3)C2=O)cc1 (configuration not stated)	3	4	6	-7	-2	x
O=c1cc(N2CCOCC2)[nH]c(=O)n1C1CCCCC1	7	8	-2	1	-3	x
c1ccc(CC2CCN(c3ncnc4sccc34)CC2)cc1	x	-7	63*	x	x	-11
CCOC(=O)c1cc(-c2ccccc2)n(CC(=O)Nc2cccc(OC)c2)c1C	37	-4	-2	-4	-1	x
CCOc1ccc(N(CC(=O)NCCSc2ccccn2)S(=O)(=O)c2ccc(Cl)cc2)cc1	-8	-6	57*	-10	-1	-5
Cc1nc(N2CCN(c3ccccn3)CC2)c2c(C)c(C(=O)N3CCN(c4ccccc4F)CC3)sc2n1	x	3	56*	x	x	-11
Cc1ccc(/C=c2\sc3n(c2=O)CN(c2ccc(Br)cc2)CN=3)o1	23	21	0	2	-1	x
COc1cc(C2c3[nH]c4ccccc4c3C[C@H]3C(=O)N(C4CC4)CC(=O)N23)ccc1OC(C)C (some centres not stated)	27	-8	-8	-7	0	x
CN(c1ccccc1)S(=O)(=O)c1cccc(NC(=O)c2ccc3ncsc3c2)c1	27	2	67*	5	0	8
CCN(CC)CC(O)Cn1c(C)c(-c2ccccc2)c2cc([N+](=O)[O-])ccc21 (configuration not stated)	35	7	58*	3	2	10
O=C(NCC1CCCO1)c1nn2c(C(F)(F)F)cc(-c3ccco3)nc2c1Cl (configuration not stated)	-8	5	6	-3	0	x
CC(C)(C)C(=O)NCC12C=CC(O1)C1C(=O)N(c3ccccc3)C(=O)C12 (configuration not stated)	9	17	64*	1	1	1
COc1ccccc1N(CC(=O)Nc1cccc(C(F)(F)F)c1)S(C)(=O)=O	-7	2	80*	-1	0	-10
COc1ccccc1-n1c(SCC(=O)NCc2ccc3c(c2)OCO3)nc2cc([N+](=O)[O-])ccc21	17	23*	95*	-2	2	0
SMILES	Mdm2 MdmX PPI	ABHD5-PLIN5 inh	Granule exo inh	UPR XBP1 act	UPR CHOP act	Exocytosis CP01
O=C1c2ccccc2C(=O)N1CCCON1C(=O)c2ccccc2C1=O	18	1	-2	1	1	x
Cc1nnc(N2CCC(C(=O)N3CCCCC3)CC2)c2nn(-c3ccc(Cl)cc3)c(C)c12	38	13	-26	6	-1	x
Cc1[nH]c2ccccc2c1C(C[N+](=O)[O-])c1ccco1 (configuration not stated)	6	-1	-1	-2	0	x
CS(=O)(=O)Nc1ccccc1C(=O)OCC(=O)NCc1cccs1	-5	-6	-2	-2	-1	x
Cc1cccc(S(=O)(=O)Nc2ccc(-c3nc4ccc(C)cc4s3)cc2)c1	-206	1	75*	4	5	-11
CC(C)(CCC(=S)N1CCOCC1)c1ccccc1	x	12	-23	x	x	x
CCc1ccc(NC(=O)CSc2nc3ccccc3c(=O)n2CCCC(=O)NCCCN2CCOCC2)cc1	16	4	63*	0	3	15
Nc1c(Cl)c(Cl)nc(C(=O)OCC(=O)NCc2ccccc2)c1Cl	6	2	0	-3	0	x
C[C@H](CO)N1C[C@H](C)[C@@H](CN(C)S(C)(=O)=O)Oc2ccc(N(C)C)cc2C1=O	1	0	60*	-1	0	-12
Cc1ccccc1CS(=O)(=O)c1snnc1C	16	-1	4	2	-2	x
CSC1=NC2(CC(c3ccccc3)Oc3cc(O)ccc32)CC(C)(C)N1 (configuration not stated)	3	1	-4	3	1	x
CNC(=S)N1CCN(c2c(F)cc3c(=O)c(C(=O)O)cn(C4CC4)c3c2OC)CC1C (configuration not stated)	16	-9	2	-3	-3	x
O=C(Nc1nc(-c2ccco2)cs1)c1ccccc1	-8	19	71*	6	12	-12
CCCN(CC(=O)Nc1ccccc1C)C(=O)c1cccc(-n2cnnn2)c1	-1	-3	-2	-4	-1	x
CCC(CC)NC(=O)c1cccc(Br)c1	1	4	-3	0	0	x
COc1ccc(/C=N/NC(=O)c2ccc3c(c2)OCO3)c(C(=O)O)c1OC	-3	-1	18	-3	-2	x
COCCCNC(=S)N1CCN(c2nc(C)nc3sc4c(c23)CCCC4)CC1	27	-6	66*	0	-2	-3
Cc1ccc(-c2nnc(N3CCCCCC3)c3ccccc23)cc1	9	4	66*	7	11	-12
Cc1ccc(N2CCN(S(=O)(=O)c3ccc4oc(=O)ccc4c3)CC2)c(C)c1	18	6	86*	-1	1	-13
CN(C)CCC(Oc1ccccc1OCc1ccccc1)c1ccccc1 (configuration not stated)	34	0	56*	-2	0	-4
COc1cc(Cl)c(CN2CCCC(CO)(Cc3ccccc3F)C2)cc1OC (configuration not stated)	14	3	66*	-3	0	-13
COc1ccc2oc(=O)cc(CN(C)Cc3ccccc3)c2c1	12	0	72*	-2	-1	0
O=C(c1ccco1)N1CCN(c2ncnc3c(-c4ccccc4)nsc23)CC1	-139	11	7	-1	6	x

Source: PubChem BioAssay
